Legend:
[1] = Cytotoxicity against BALB/c mouse splenocytes at 100 uM after 48 hrs by MTT assay; format: cell-based, Splenocyte; conditions: read-out: INH
In short: (§1)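 BALB/c spleen single-cell suspension, erythrocytes depleted with Tris-buffered NH4Cl (0.155 M NH4Cl, 16.5 mM Tris, pH 7.2). Cells cultured in RPMI-1640 with 10% FBS and compound diluted from DMSO stock (0.1% DMSO in control). Medium-alone cells served as control. MTT (5 mg/mL) added 4 h before end of culture, then SDS/DMF lysis buffer (pH 7.2) for 6 h. Absorbance read at 570 nm and growth inhibition % calculated.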

[2] = Immunosuppressive activity in BALB/c mouse splenocytes assessed as inhibition of concanavalin A-induced cell proliferation at 30 uM after 48 hrs by MTT assay; format: functional; conditions: Splenocyte
In short: (§2)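 Spleen cells (5 × 10⁵) from male BALB/c mice aged 6–8 weeks, erythrocytes lysed, stimulated with ConA 5 μg/mL in RPMI-1640/10% FBS. Compounds diluted from DMSO stock. ConA-stimulated cells used as control. Proliferation read by MTT added 4 h before end of culture, SDS/DMF lysis for 6 h, absorbance at 570 nm.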

[3] = Immunosuppressive activity in BALB/c mouse splenocytes assessed as inhibition of concanavalin A-induced cell proliferation at 100 uM after 48 hrs by MTT assay; format: functional; conditions: Splenocyte; in short: as §2
[4] = Cytotoxicity against BALB/c mouse splenocytes at 10 uM after 48 hrs by MTT assay; format: cell-based, Splenocyte; conditions: read-out: INH; in short: as §1
[5] = Cytotoxicity against BALB/c mouse splenocytes at 30 uM after 48 hrs by MTT assay; format: cell-based, Splenocyte; conditions: read-out: INH; in short: as §1
[6] = Immunosuppressive activity in BALB/c mouse splenocytes assessed as inhibition of concanavalin A-induced cell proliferation at 10 uM after 48 hrs by MTT assay; format: functional; conditions: Splenocyte; in short: as §2

Compound | cytotoxicity at 48 h, 100 µM [1] | inhibition at 30 µM [2] | inhibition at 100 µM [3] | cytotoxicity at 48 h, 10 µM [4] | cytotoxicity at 48 h, 30 µM [5] | inhibition at 10 µM [6]
COc1cc(OC)c2c(=O)cc[nH]c2c1 | 7.5% | 3.7% | 12.3% | 6.1% | 7.8% | 0.1%
COc1cc(OC)c2c(O[C@@H]3O[C@H](CO)[C@@H](O)[C@H](O)[C@H]3O)ccnc2c1 | 9.5% | 6% | 20.4% | 7.6% | 9.1% | 3.6%
COc1cc(OC)c2c(O[C@@H]3O[C@H](CO)[C@H](O)[C@H](O)[C@H]3O)ccnc2c1 | 17% | 11.2% | 17.8% | 6.2% | 4.2% | 4.2%
COc1cc(OC)c2c(O[C@@H]3OC[C@@H](O)[C@H](O)[C@H]3O)ccnc2c1 | 11.2% | 14.9% | 41% | 6.9% | 9.1% | 10.3%
CCCCCCCCC(=O)Oc1ccnc2cc(OC)cc(OC)c12 | 11.6% | 2% | 31.9% | 6.4% | 2% | 4.4%
COc1cc(OC)c2c(OC(=O)c3cc(Cl)cc(Cl)c3)ccnc2c1 | 7.2% | 5.1% | 7.9% | 3.4% | 10.7% | 3.9%
COc1cc(OC)c2c(OC(=O)c3cc([N+](=O)[O-])cc([N+](=O)[O-])c3)ccnc2c1 | 13.4% | 5.1% | 5.6% | 3.4% | 9.5% | 6.3%
COc1cc(OC)c2c(OC(=O)c3cccc(Cl)c3)ccnc2c1 | 12.2% | 42% | 90.8% | 3.1% | 9.4% | 20.6%
COc1cc(OC)c2c(OC(=O)c3ccc(I)cc3)ccnc2c1 | 23.4% | 47.2% | 91.3% | 6% | 6.6% | 26.4%
O=c1cc[nH]c2cc(O)cc(O)c12 | 8.6% | 1.7% | 18% | 1.8% | 10.9% | -0.9%
Cc1cc(=O)c2c(O)cc(O)cc2[nH]1 | 11.2% | 4.4% | 26.7% | 9.1% | 9.9% | 7.5%
CCCCCCCC/C=C\CCCCCCCC(=O)Oc1ccnc2cc(OC)cc(OC)c12 | 7.2% | 8.5% | 22.2% | 4.1% | 8.8% | 4.4%
COC(=O)c1ccc(C(=O)Oc2ccnc3cc(OC)cc(OC)c23)cc1 | 23.6% | 27.8% | 91.4% | 6.6% | 2.2% | 15.7%
COc1cc(OC)c2c(OC(=O)c3ccc(Cl)cc3Cl)ccnc2c1 | 22.7% | 62.3% | 79.2% | 16.5% | 20.8% | 35.3%
COc1cc(OC)c2c(OC(=O)c3cccc([N+](=O)[O-])c3)ccnc2c1 | 12.2% | 42% | 82.8% | 3.3% | 8.1% | 18.8%
COc1cc(OC)c2c(OC(=O)c3cccc(Br)c3)ccnc2c1 | 21% | 48.8% | 91% | 1.7% | 1.7% | 16.9%
COc1cc(OC)c2c(OC(=O)c3ccccc3I)cc(C)nc2c1 | 37.6% | 54% | 91.5% | -3.4% | 18.2% | 19.9%
COc1cc(OC)c2c(OC(C)=O)ccnc2c1 | 11.3% | 9.7% | 22.7% | 8.3% | 11.2% | 4.1%
CCCCC(=O)Oc1ccnc2cc(OC)cc(OC)c12 | 9.4% | 5.3% | 13.9% | 4.5% | 10.5% | 4.1%
COc1cc(OC)c2c(OC(=O)c3ccc(Br)cc3)ccnc2c1 | 20.7% | 17.5% | 48.2% | 8.6% | 7.3% | 9.2%
COc1cc(OC)c2c(OC(=O)c3cc(Br)cc(Br)c3)ccnc2c1 | 6.3% | 10% | 12.1% | 5.5% | 9.4% | 6.4%
COc1cc(OC)c2c(OC(=O)c3cccc(I)c3)ccnc2c1 | 11.6% | 50.5% | 85.2% | 3% | 5.6% | 24.7%
COc1cc(OC)c2c(=O)cc(C)[nH]c2c1 | 23.6% | 35.4% | 57.2% | 6.5% | 14.7% | 15.9%
COc1cc(OC)c2c(OC(=O)c3ccc(Cl)cc3)ccnc2c1 | 21.9% | 47.4% | 86.3% | 3.4% | 0.3% | 30.1%
COc1cc(OC)c2c(OC(=O)c3ccccc3)cc(C)nc2c1 | 13.7% | 34.8% | 81.5% | -7.6% | -0.2% | 5.7%
COc1cc(OC)c2c(OC(=O)c3ccccc3)ccnc2c1 | 7.7% | 13.1% | 35.4% | 0% | 4.6% | 6.2%
COc1cc(OC)c2c(OC(=O)c3ccc([N+](=O)[O-])cc3)ccnc2c1 | 9.5% | 34.1% | 64% | 6% | 11.1% | 18.4%

From ChEMBL document CHEMBL1154117, “Synthesis and evaluation of a novel series of quinoline derivatives with immunosuppressive activity” (Bioorg Med Chem, 2009)
